According to paper PMC13170702 (Nuclear medicine and biology, 2025):

Experiment: organ radiation dose estimates, OLINDA 2.0, ICRP-103
Format: in vivo, human
Method in brief: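 Whole-body PET-MR ran as nine scans to 214 min. Organ VOIs were drawn in AMIDE, giving decay-corrected %IA per VOI; remainder = whole body minus measured organs. TIACs came from the EXM exponential model (OLINDA 1.1). Per-participant organ doses were computed in OLINDA 2.0 with 73 kg adult male or 60 kg female models. Effective dose (mSv) = organ absorbed doses × ICRP-103 tissue weighting factors.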

- Estimated dose, Thyroid (Female n=4, mean±SD): 0.0239±0.0171 mGy/MBq
- Estimated dose, Urinary bladder wall (Female n=4, mean±SD): 0.0516±0.0371 mGy/MBq
- Estimated dose, Uterus (Female n=4, mean±SD): 0.0573±0.0514 mGy/MBq
- Effective dose (whole body) (M1 (326 MBq)): 6.65 mSv
- Estimated absorbed dose, Adrenals (M1 (326 MBq)): 13.5 mGy
- Estimated absorbed dose, Brain (M1 (326 MBq)): 5.47 mGy
- Estimated absorbed dose, Colon, left (M1 (326 MBq)): 5.63 mGy
- Estimated absorbed dose, Colon, right (M1 (326 MBq)): 4.95 mGy
- Estimated absorbed dose, Esophagus (M1 (326 MBq)): 5.18 mGy
- Estimated absorbed dose, Eyes (M1 (326 MBq)): 2.26 mGy
- Estimated absorbed dose, Gallbladder wall (M1 (326 MBq)): 10.3 mGy
- Estimated absorbed dose, Heart wall (M1 (326 MBq)): 9.25 mGy
- Estimated absorbed dose, Kidneys (M1 (326 MBq)): 70.7 mGy
- Estimated absorbed dose, Liver (M1 (326 MBq)): 17.5 mGy
- Estimated absorbed dose, Lungs (M1 (326 MBq)): 17.0 mGy
- Estimated absorbed dose, Osteogenic cells (M1 (326 MBq)): 2.80 mGy
- Estimated absorbed dose, Pancreas (M1 (326 MBq)): 5.93 mGy
- Estimated absorbed dose, Prostate (M1 (326 MBq)): 3.21 mGy
- Estimated absorbed dose, Rectum (M1 (326 MBq)): 3.35 mGy
- Estimated absorbed dose, Red marrow (M1 (326 MBq)): 3.48 mGy
- Estimated absorbed dose, Salivary glands (M1 (326 MBq)): 2.64 mGy
- Estimated absorbed dose, Small intestine (M1 (326 MBq)): 17.2 mGy
- Estimated absorbed dose, Spleen (M1 (326 MBq)): 24.9 mGy
- Estimated absorbed dose, Stomach wall (M1 (326 MBq)): 5.27 mGy
- Estimated absorbed dose, Testes (M1 (326 MBq)): 2.11 mGy
- Estimated absorbed dose, Thymus (M1 (326 MBq)): 14.7 mGy
- Estimated absorbed dose, Thyroid (M1 (326 MBq)): 4.36 mGy
- Estimated absorbed dose, Urinary bladder wall (M1 (326 MBq)): 3.68 mGy
- Effective dose (whole body) (M2 (289 MBq)): 4.65 mSv
- Estimated absorbed dose, Adrenals (M2 (289 MBq)): 12.3 mGy
- Estimated absorbed dose, Brain (M2 (289 MBq)): 2.94 mGy
- Estimated absorbed dose, Colon, left (M2 (289 MBq)): 5.05 mGy
- Estimated absorbed dose, Colon, right (M2 (289 MBq)): 4.10 mGy
- Estimated absorbed dose, Esophagus (M2 (289 MBq)): 4.39 mGy
- Estimated absorbed dose, Eyes (M2 (289 MBq)): 1.91 mGy
- Estimated absorbed dose, Gallbladder wall (M2 (289 MBq)): 6.09 mGy
- Estimated absorbed dose, Heart wall (M2 (289 MBq)): 33.5 mGy
- Estimated absorbed dose, Kidneys (M2 (289 MBq)): 74.2 mGy
- Estimated absorbed dose, Liver (M2 (289 MBq)): 10.1 mGy
- Estimated absorbed dose, Lungs (M2 (289 MBq)): 2.65 mGy
- Estimated absorbed dose, Osteogenic cells (M2 (289 MBq)): 2.33 mGy
- Estimated absorbed dose, Pancreas (M2 (289 MBq)): 44.4 mGy
- Estimated absorbed dose, Prostate (M2 (289 MBq)): 2.91 mGy
- Estimated absorbed dose, Rectum (M2 (289 MBq)): 2.77 mGy
- Estimated absorbed dose, Red marrow (M2 (289 MBq)): 2.76 mGy
- Estimated absorbed dose, Salivary glands (M2 (289 MBq)): 2.20 mGy
- Estimated absorbed dose, Small intestine (M2 (289 MBq)): 4.04 mGy
- Estimated absorbed dose, Spleen (M2 (289 MBq)): 9.84 mGy
- Estimated absorbed dose, Stomach wall (M2 (289 MBq)): 5.89 mGy
- Estimated absorbed dose, Testes (M2 (289 MBq)): 2.02 mGy
- Estimated absorbed dose, Thymus (M2 (289 MBq)): 5.86 mGy
- Estimated absorbed dose, Thyroid (M2 (289 MBq)): 2.40 mGy
- Estimated absorbed dose, Urinary bladder wall (M2 (289 MBq)): 4.70 mGy
- Effective dose (whole body) (M3 (70.3 MBq)): 1.25 mSv
- Estimated absorbed dose, Adrenals (M3 (70.3 MBq)): 2.34 mGy
- Estimated absorbed dose, Brain (M3 (70.3 MBq)): 0.810 mGy
- Estimated absorbed dose, Colon, left (M3 (70.3 MBq)): 0.970 mGy
- Estimated absorbed dose, Colon, right (M3 (70.3 MBq)): 0.900 mGy
- Estimated absorbed dose, Esophagus (M3 (70.3 MBq)): 1.00 mGy
- Estimated absorbed dose, Eyes (M3 (70.3 MBq)): 0.450 mGy
- Estimated absorbed dose, Gallbladder wall (M3 (70.3 MBq)): 1.53 mGy
- Estimated absorbed dose, Heart wall (M3 (70.3 MBq)): 1.84 mGy
- Estimated absorbed dose, Kidneys (M3 (70.3 MBq)): 12.4 mGy
- Estimated absorbed dose, Liver (M3 (70.3 MBq)): 2.85 mGy
- Estimated absorbed dose, Lungs (M3 (70.3 MBq)): 3.35 mGy
- Estimated absorbed dose, Osteogenic cells (M3 (70.3 MBq)): 0.557 mGy
- Estimated absorbed dose, Pancreas (M3 (70.3 MBq)): 1.15 mGy
- Estimated absorbed dose, Prostate (M3 (70.3 MBq)): 0.724 mGy
- Estimated absorbed dose, Rectum (M3 (70.3 MBq)): 0.702 mGy
- Estimated absorbed dose, Red marrow (M3 (70.3 MBq)): 0.692 mGy
- Estimated absorbed dose, Salivary glands (M3 (70.3 MBq)): 0.536 mGy
- Estimated absorbed dose, Small intestine (M3 (70.3 MBq)): 1.93 mGy
- Estimated absorbed dose, Spleen (M3 (70.3 MBq)): 2.65 mGy
- Estimated absorbed dose, Stomach wall (M3 (70.3 MBq)): 0.984 mGy
- Estimated absorbed dose, Testes (M3 (70.3 MBq)): 0.477 mGy
- Estimated absorbed dose, Thymus (M3 (70.3 MBq)): 1.58 mGy
- Estimated absorbed dose, Thyroid (M3 (70.3 MBq)): 0.830 mGy
- Estimated absorbed dose, Urinary bladder wall (M3 (70.3 MBq)): 2.00 mGy
- Effective dose (whole body) (M4 (153 MBq)): 2.62 mSv
- Estimated absorbed dose, Adrenals (M4 (153 MBq)): 5.67 mGy
- Estimated absorbed dose, Brain (M4 (153 MBq)): 2.17 mGy
- Estimated absorbed dose, Colon, left (M4 (153 MBq)): 2.46 mGy
- Estimated absorbed dose, Colon, right (M4 (153 MBq)): 2.15 mGy
- Estimated absorbed dose, Esophagus (M4 (153 MBq)): 2.06 mGy
- Estimated absorbed dose, Eyes (M4 (153 MBq)): 1.08 mGy
- Estimated absorbed dose, Gallbladder wall (M4 (153 MBq)): 3.76 mGy
- Estimated absorbed dose, Heart wall (M4 (153 MBq)): 3.73 mGy
- Estimated absorbed dose, Kidneys (M4 (153 MBq)): 31.2 mGy
- Estimated absorbed dose, Liver (M4 (153 MBq)): 5.85 mGy
- Estimated absorbed dose, Lungs (M4 (153 MBq)): 5.53 mGy
- Estimated absorbed dose, Osteogenic cells (M4 (153 MBq)): 1.28 mGy
- Estimated absorbed dose, Pancreas (M4 (153 MBq)): 3.39 mGy
- Estimated absorbed dose, Prostate (M4 (153 MBq)): 1.60 mGy
- Estimated absorbed dose, Rectum (M4 (153 MBq)): 1.64 mGy
- Estimated absorbed dose, Red marrow (M4 (153 MBq)): 1.54 mGy
- Estimated absorbed dose, Salivary glands (M4 (153 MBq)): 1.26 mGy
- Estimated absorbed dose, Small intestine (M4 (153 MBq)): 6.45 mGy
- Estimated absorbed dose, Spleen (M4 (153 MBq)): 8.39 mGy
- Estimated absorbed dose, Stomach wall (M4 (153 MBq)): 2.22 mGy
- Estimated absorbed dose, Testes (M4 (153 MBq)): 1.09 mGy
- Estimated absorbed dose, Thymus (M4 (153 MBq)): 5.87 mGy
- Estimated absorbed dose, Thyroid (M4 (153 MBq)): 2.28 mGy
- Estimated absorbed dose, Urinary bladder wall (M4 (153 MBq)): 2.61 mGy
- Effective dose (whole body) (Male n=4, mean±SD): 0.0179±0.0018 mSv/MBq
- Estimated dose, Adrenals (Male n=4, mean±SD): 0.0386±0.0043 mGy/MBq
- Estimated dose, Brain (Male n=4, mean±SD): 0.0132±0.0029 mGy/MBq
- Estimated dose, Esophagus (Male n=4, mean±SD): 0.0147±0.0011 mGy/MBq
- Estimated dose, Eyes (Male n=4, mean±SD): 0.00678±0.00029 mGy/MBq
- Estimated dose, Gallbladder wall (Male n=4, mean±SD): 0.0248±0.0048 mGy/MBq
- Estimated dose, Heart wall (Male n=4, mean±SD): 0.0488±0.0449 mGy/MBq
- Estimated dose, Kidneys (Male n=4, mean±SD): 0.214±0.034 mGy/MBq
- Estimated dose, Left colon (Male n=4, mean±SD): 0.0162±0.0017 mGy/MBq
- Estimated dose, Liver (Male n=4, mean±SD): 0.0419±0.0082 mGy/MBq
- Estimated dose, Lungs (Male n=4, mean±SD): 0.0363±0.0193 mGy/MBq
- Estimated dose, Osteogenic cells (Male n=4, mean±SD): 0.00825±0.00031 mGy/MBq
- Estimated dose, Pancreas (Male n=4, mean±SD): 0.0527±0.0676 mGy/MBq
- Estimated dose, Prostate (Male n=4, mean±SD): 0.0102±0.0003 mGy/MBq
- Estimated dose, Rectum (Male n=4, mean±SD): 0.0101±0.0005 mGy/MBq
- Estimated dose, Red marrow (Male n=4, mean±SD): 0.0101±0.0005 mGy/MBq
- Estimated dose, Right colon (Male n=4, mean±SD): 0.0141±0.0010 mGy/MBq
- Estimated dose, Salivary Glands (Male n=4, mean±SD): 0.00791±0.0003 mGy/MBq
- Estimated dose, Small intestine (Male n=4, mean±SD): 0.0341±0.0169 mGy/MBq
- Estimated dose, Spleen (Male n=4, mean±SD): 0.0508±0.0194 mGy/MBq
- Estimated dose, Stomach wall (Male n=4, mean±SD): 0.0163±0.0029 mGy/MBq
- Estimated dose, Testes (Male n=4, mean±SD): 0.00684±0.00028 mGy/MBq
- Estimated dose, Thymus (Male n=4, mean±SD): 0.0316±0.0122 mGy/MBq
- Estimated dose, Thyroid (Male n=4, mean±SD): 0.0121±0.0028 mGy/MBq
- Estimated dose, Urinary bladder wall (Male n=4, mean±SD): 0.0183±0.0073 mGy/MBq
SMILES: COC(=O)[C@@H](N)CC(=O)Nc1ccc2c(c1)Cc1cc([18F])ccc1-2 [[^18F]RP-115, methyl N^4-(7-[^18F]fluoro-9H-fluoren-2-yl)asparaginate]
